Source: ChEMBL document CHEMBL3822384, “2-(3-Methoxyphenyl)quinazoline Derivatives: A New Class of Direct Constitutive Androstane Receptor (CAR) Agonists” (J Med Chem, 2016)
Calls of active or inactive are those of the source. No cut-off for these calls is given here.

Tests used:
[1] = target: T1, AHR (Homo sapiens, UniProt P35869); assay: (§1) Agonist activity at AHR expressed in human HepG2 cells after 24 hrs by pXRE-luciferase reporter gene assay; format: cell-based; settings: human, HepG2 cells expressing AHR; read-out: Imax
T1 sequence (P35869 whole entry): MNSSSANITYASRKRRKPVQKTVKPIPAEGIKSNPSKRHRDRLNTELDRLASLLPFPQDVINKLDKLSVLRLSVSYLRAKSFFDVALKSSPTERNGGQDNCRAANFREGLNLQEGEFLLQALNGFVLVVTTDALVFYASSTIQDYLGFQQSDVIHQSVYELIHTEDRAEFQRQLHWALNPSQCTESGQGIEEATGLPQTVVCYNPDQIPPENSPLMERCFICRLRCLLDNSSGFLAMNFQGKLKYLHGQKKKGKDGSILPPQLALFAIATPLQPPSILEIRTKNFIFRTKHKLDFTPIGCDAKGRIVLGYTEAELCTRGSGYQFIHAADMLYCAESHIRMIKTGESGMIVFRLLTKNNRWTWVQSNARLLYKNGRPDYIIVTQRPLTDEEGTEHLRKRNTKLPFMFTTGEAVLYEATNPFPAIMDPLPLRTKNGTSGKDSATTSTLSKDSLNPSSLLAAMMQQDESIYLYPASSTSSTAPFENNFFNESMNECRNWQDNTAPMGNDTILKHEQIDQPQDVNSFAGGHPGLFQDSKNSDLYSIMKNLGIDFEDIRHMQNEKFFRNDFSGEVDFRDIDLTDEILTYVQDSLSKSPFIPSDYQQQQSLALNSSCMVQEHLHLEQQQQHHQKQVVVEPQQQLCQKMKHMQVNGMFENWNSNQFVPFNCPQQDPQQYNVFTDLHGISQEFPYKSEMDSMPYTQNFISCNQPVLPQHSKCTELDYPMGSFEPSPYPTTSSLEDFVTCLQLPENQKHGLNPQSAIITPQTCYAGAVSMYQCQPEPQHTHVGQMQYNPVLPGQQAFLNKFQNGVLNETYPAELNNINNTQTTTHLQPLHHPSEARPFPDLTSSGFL

[2] = target: T2, Aryl hydrocarbon receptor (Homo sapiens, UniProt P35869); assay: as §1; format: cell-based
T2 sequence (P35869 whole entry): T1 sequence (P35869 whole entry)

[3] = target: Cytochrome P450 2D6 (Homo sapiens, UniProt P10635); assay: Inhibition of recombinant human CYP2D6 by P450-Glo luminescence assay; format: ADME
Chain of Cytochrome P450 2D6 (P10635 whole entry): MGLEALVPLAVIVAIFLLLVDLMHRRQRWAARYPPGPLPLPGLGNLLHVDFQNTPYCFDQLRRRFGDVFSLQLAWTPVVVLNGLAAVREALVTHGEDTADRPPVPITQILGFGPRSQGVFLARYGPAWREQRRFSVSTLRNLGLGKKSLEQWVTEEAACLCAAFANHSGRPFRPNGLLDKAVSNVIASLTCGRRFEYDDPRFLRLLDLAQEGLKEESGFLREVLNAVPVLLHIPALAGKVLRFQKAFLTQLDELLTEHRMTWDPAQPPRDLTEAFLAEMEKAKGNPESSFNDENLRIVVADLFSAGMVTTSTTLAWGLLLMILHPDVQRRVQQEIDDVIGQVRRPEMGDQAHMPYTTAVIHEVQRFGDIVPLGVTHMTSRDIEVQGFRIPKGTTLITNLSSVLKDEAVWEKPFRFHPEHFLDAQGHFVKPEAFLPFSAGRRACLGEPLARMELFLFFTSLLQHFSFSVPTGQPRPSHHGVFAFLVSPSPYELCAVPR

[4] = target: Nuclear receptor subfamily 1 group I member 3 (Homo sapiens, UniProt Q14994); assay: (§2) Agonist activity at human CAR3 expressed in African green monkey COS-1 cells cotransfected with RXRalpha after 24 hrs by CYP2B6-luciferase reporter gene assay; format: cell-based; settings: for EC50: cos-1; for Activity: human, cos-1, 24 h
Outline: (§3)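 COS-1 cells co-transfected with CYP2B6-luc, low-constitutive-activity CAR3 variant, RXRα (100 ng/well) and pRL-TK; after 24 h stabilization, compound or DMSO (0.1%, v/v) for 24 h. Firefly luciferase normalized to Renilla; fold change relative to vehicle (set to 1), means of three independent experiments.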

[5] = target: CAR3 (NR1I3) (Homo sapiens, UniProt Q14994, WILDTYPEORMUTANTINASSAY1587668); assay: as §2; format: cell-based; settings: human, COS-1 cells expressing human CAR3 and RXRalpha; read-out: Imax; outline: as §3
[6] = target: T3, Nuclear receptor subfamily 1 group I member 3 (Homo sapiens, UniProt Q14994); assay: Agonist activity at CAR LBD (108 to 348 residues) expressed in human HepG2 cells assessed as receptor binding to PGC1alpha by lanthascreenTR-FRET coactivator assay
T3 sequence (Q14994 whole entry): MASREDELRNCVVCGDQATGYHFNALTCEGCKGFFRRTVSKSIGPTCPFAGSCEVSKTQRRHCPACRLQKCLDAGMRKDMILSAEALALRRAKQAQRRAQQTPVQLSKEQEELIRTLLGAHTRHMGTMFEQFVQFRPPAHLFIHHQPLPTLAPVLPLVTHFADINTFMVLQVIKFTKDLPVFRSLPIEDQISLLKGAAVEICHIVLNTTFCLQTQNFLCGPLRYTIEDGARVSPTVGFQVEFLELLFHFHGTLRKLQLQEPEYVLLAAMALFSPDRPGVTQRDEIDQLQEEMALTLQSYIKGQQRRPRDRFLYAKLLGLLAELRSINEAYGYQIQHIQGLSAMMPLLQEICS

[7] = target: T4, Vitamin D3 receptor (Homo sapiens) (UniProt P11473); assay: Agonist activity at VDR in human primary hepatocytes assessed as upregulation of CYP3A5 mRNA expression at 10 uM after 24 hrs by qRT-PCR method; format: cell-based; settings: Hepatocyte
T4 sequence (whole entry): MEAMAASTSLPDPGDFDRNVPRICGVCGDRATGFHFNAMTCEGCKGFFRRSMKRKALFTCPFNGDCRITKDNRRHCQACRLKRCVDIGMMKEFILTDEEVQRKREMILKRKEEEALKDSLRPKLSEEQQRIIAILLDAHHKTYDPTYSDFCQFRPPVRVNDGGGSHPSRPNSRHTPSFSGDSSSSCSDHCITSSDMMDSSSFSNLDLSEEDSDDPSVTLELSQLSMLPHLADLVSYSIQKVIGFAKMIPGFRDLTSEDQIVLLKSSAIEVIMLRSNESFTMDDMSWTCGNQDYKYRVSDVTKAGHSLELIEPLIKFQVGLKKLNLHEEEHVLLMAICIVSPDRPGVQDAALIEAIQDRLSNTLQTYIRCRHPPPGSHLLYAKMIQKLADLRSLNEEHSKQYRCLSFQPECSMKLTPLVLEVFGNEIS

[8] = target: T3, Nuclear receptor subfamily 1 group I member 3; assay: Agonist activity at human CAR expressed in human HepG2 cells assessed as induction of CYP2B6 mRNA expression at 1 to 10 uM after 24 hrs by qRT-PCR method; format: cell-based; settings: hepg2, 24 h
[9] = target: T3, Nuclear receptor subfamily 1 group I member 3; assay: Agonist activity at human CAR expressed in human HepG2 cells assessed as induction of CYP2B6 mRNA expression at 1 to 5 uM after 24 hrs by qRT-PCR method; format: cell-based; settings: hepg2, 24 h

Row | Emax at 24 h [1] [%] | EC50 [2] [µM] | IC50 ([3]; read-out: IC50) [µM] | EC50 [4] [µM] | Activity [4] | Emax at 24 h [5] [%] | EC50 [6] [µM] | Activity [7] | Activity [8] | IC50 [3] | Activity [9] | SMILES
1 | 219 | 2.3 | 17.3 | 4.04 | Dose-dependent effect | 158 | 5.12 | Active |  |  |  | COc1cccc(-c2nc(SC)c3ccccc3n2)c1
2 | 290 | 7.3 |  | 4.91 | Dose-dependent effect | 462 | 2.07 | Active | Active | Not Active |  | COc1cccc(-c2nc(OC)c3ccccc3n2)c1
3 | 266 | 0.63 |  | 6.12 | Dose-dependent effect | 333 | 0.69 | Active |  | Not Active | Active | COc1cccc(-c2nc3ccccc3c(=S)[nH]2)c1
